In the library only some 1.5% were active in any assay of this set; here they are far more common.
Hck Nef HTS: inhibitors of Nef-activated human Hck kinase, primary screen, biochemical, Z-Lyte FRET, 384-well, Hck-YEEI; Tyrosine-protein kinase HCK (Homo sapiens), P08631; Recombinant Hck-YEEI plus Nef, Z-Lyte FRET kinase assay; inhibition, % at 20 µM; hit rate 0.68% among 220,000; AID 463187, 2010;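 active means Hck-Nef kinase inhibition above about 50%, limit read from the data; inactive means inhibition below that limit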;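 further: 0% = DMSO with Hck plus Nef and 100% = Hck alone without Nef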
CaV13 FRET inh: Primary screen for inhibitors of IQ motif and Ca2+-dependent inactivation inhibitor domain binding in CACNA1D, Förster resonance energy transfer in living cells, …. HEK cells, CFP/YFP FRET ICDI-IQ, plate reader, 10 min; percent FRET-ratio fall versus neutral wells. inhibition, % at 12.3 µM. hit rate 0.098% among 340,000. AID 743397;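 active means mean replicate inhibition of at least 30% and at least 1% of replicates passing that level; inconclusive means only one of the two criteria is met; inactive means neither criterion is met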;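 further: 0% = median of the neutral control wells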
RanGTP-Imp inh: inhibitors of RanGTP-importin-beta interaction, primary screen, biochemical, FRET, CFP-Ran, YFP-importin-beta, homogeneous. Ran GTPase (GTP-bound) - importin-beta complex. cell-free CFP-Ran/YFP-importin-beta FRET ratio. inhibition, % (no concentration beside the values). hit rate 1.1% among 300,000;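 active means more than half of the replicate wells show a fall in the fluorescence ratio signal beyond about 16%, limit read from the data, passing the limit was not always enough; inconclusive means exactly half of the replicate wells pass the set limit; inactive means fewer than half of replicates pass the limit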;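 further: 0% = DMSO wells and 100% = Ran loaded with GDP instead of GTP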
Runt-SMMHC FRET: inhibitors of RUNX1 Runt–CBFb-SMMHC binding, primary screen, biochemical, FRET, Cerulean-Runt, Venus-CBFb-SMMHC, uHTS; hit rate 0.74% among 220,000; inhibition, % at 20 µM; Runt-related transcription factor 1 (Homo sapiens) + Core-binding factor subunit beta …; Cerulean-Runt/Venus-CBFb-SMMHC FRET ratio 530/480, 1 h; AID 1434, 2008;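 active means mean inhibition across duplicate retests at 20 µM reaching about 50%, limit read from the data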;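 further: 0% = DMSO wells and 100% = wells with excess untagged CBFb-SMMHC; inhibitors lower the FRET ratio by blocking Runt binding to CBFb-SMMHC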
Target sequence (Q01196 whole entry, looked up): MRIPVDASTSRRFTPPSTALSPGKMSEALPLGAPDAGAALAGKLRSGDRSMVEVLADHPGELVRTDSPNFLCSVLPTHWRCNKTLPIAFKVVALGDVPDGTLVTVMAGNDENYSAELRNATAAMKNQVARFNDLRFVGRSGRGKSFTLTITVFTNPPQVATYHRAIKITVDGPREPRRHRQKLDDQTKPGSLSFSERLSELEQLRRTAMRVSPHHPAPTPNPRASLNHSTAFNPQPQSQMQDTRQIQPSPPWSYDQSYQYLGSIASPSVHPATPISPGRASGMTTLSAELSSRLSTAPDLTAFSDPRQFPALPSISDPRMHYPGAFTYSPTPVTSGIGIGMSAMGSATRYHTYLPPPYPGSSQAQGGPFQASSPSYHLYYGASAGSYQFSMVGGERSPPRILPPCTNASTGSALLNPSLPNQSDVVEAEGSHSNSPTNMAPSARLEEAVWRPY
Target sequence (Q13951 whole entry, looked up): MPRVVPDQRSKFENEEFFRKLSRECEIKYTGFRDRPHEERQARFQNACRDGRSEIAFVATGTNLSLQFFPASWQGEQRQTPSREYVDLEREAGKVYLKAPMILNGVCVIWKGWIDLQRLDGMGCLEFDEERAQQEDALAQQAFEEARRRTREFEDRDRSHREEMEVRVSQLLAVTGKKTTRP
Runt-CBFb FRET: inhibitors of RUNX1 Runt–CBFb binding, primary screen, biochemical, FRET, Cerulean-Runt, Venus-CBFb, uHTS; Cerulean-Runt/Venus-CBFb FRET ratio 530/480, 1 h; inhibition, % at 20 µM; hit rate 0.46% among 220,000; AID 1496, 2009;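 active means inhibition over about 50% at 20 µM in the single-dose screen, limit read from the data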;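 further: 0% = DMSO wells and 100% = excess unlabeled CBFb competitor control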
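Schedule: protein complex preformed 1 h, compound exposure 1 h, room temperature, dark; test system: Cerulean-labeled Runt domain protein; amount: 100 nM per protein; buffer or medium: Tris 50 mM pH 7.5, KCl, K2SO4, 0.01% BSA; read-out: loss of energy transfer signal; detection: FRET fluorescence; controls: 5 µM unlabeled CBFb as full-inhibition high control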
* = called active by the depositor; ? = inconclusive; · = not tested or not shown; + = active, no number.

SMILES	Hck Nef HTS	CaV13 FRET inh	RanGTP-Imp inh	Runt-SMMHC FRET	Runt-CBFb FRET
CCn1c(SCC(=O)NC2CC2)nnc1-c1csc(C)c1	·	-3	5	·	·
COc1ccc(CCn2c(=N)c(S(=O)(=O)c3ccccc3)cc3c(=O)n4ccccc4nc32)cc1	·	-3	-1	·	·
Cc1ccc(N2CC(C(=O)Nc3ccc(N4CCOCC4)cc3)CC2=O)cc1C (centres undefined)	·	-3	2	·	·
Cc1ccc(NC2CCCN(C(=O)c3ccoc3C)C2)cc1C (centres undefined)	·	·	0	·	·
Cc1ccccc1NC(=O)c1ccccc1N(C)S(=O)(=O)c1ccccc1	·	-5	-3	·	·
CC(Sc1nc(N)cc(=O)[nH]1)C(=O)Nc1ccc(N2CCOCC2)cc1 (centres undefined)	·	-5	·	·	·
CN1CCN(c2nc3ccccn3c(=O)c2/C=C(\C#N)S(=O)(=O)c2ccccc2)CC1	9	99*	72*	5	2
Cc1ccc(NC(=O)CN2C(=O)S/C(=C/c3ccc(-c4cc(C(=O)O)ccc4C)o3)C2=O)cc1C	16	-8	36*	-42	13
O=C(NCCc1cccc(Cl)c1)c1cccc(-n2cnnn2)c1	·	-7	·	·	·
Cc1cc(C)n(-c2cccc(C(=O)O)c2)n1	22	-5	-3	1	0
CCCCCOC(=O)c1c(N)n(CCOC)c2nc3ccccc3nc12	41	-4	6	114*	36
Cc1ccc(/C(N)=N/OC(=O)N2CCOCC2)cc1	0	-7	3	-120	74*
NS(=O)(=O)c1ccc(N2N=C(c3ccccc3)CC2c2ccc(F)cc2)cc1 (centres undefined)	60*	·	0	24	5
Cn1cccc1/C=C(/C#N)C(N)=S	1	-16	-1	24	10
O=C(NC1CCCCCC1)C1CC(=O)N(c2ccc(Cl)cc2)C1 (centres undefined)	·	-4	-1	·	·
Cc1onc(-c2ccccc2)c1C(=O)/C=C/N(C)C	12	-5	17*	-1	0
O=Cc1c(N2CCN(CCO)CC2)nc2ccccn2c1=O	·	-7	79*	·	·
CCN(Cc1cc(=O)oc2cc(C)ccc12)c1ccccc1	·	-4	-2	·	·
O=C(Nc1cccc(Cl)c1)Nc1nnc([C@H]2C[C@H](O)[C@@H](CO)O2)s1	·	-7	·	·	·
CC(C(=O)NC1CCCCCC1)c1ccc([N+](=O)[O-])cc1 (centres undefined)	·	3	-2	·	·
NC(c1csc(Nc2ccccn2)n1)c1ccccc1Cl (centres undefined)	·	-10	·	·	·
COc1ccccc1CNC(=O)/C=C/c1ccc(S(=O)(=O)N2CCOCC2)cc1	16	1	3	1	-1
CCOC(=O)C1CCN(c2nc3ccccc3n2CC(=O)c2ccccc2)CC1	21	4	21*	-1	2
O=C(Cc1ccc(Cl)c(Cl)c1)N1CCOCC1	·	-4	7	·	·
O=c1[nH]c(NCCO)c(N=Cc2ccccc2)c(=O)[nH]1	·	28	164*	·	·
SMILES	Hck Nef HTS	CaV13 FRET inh	RanGTP-Imp inh	Runt-SMMHC FRET	Runt-CBFb FRET
Cc1ccc(CNC(=O)/C(C#N)=C\c2ccc(N(C)C)cc2)cc1	3	·	72*	61*	12
COc1ccc(N=c2oc3cc(O)ccc3cc2C(=O)NCC2CCCO2)cc1 (centres undefined)	45	15	173*	64*	82*
Cc1cc(N2C(=O)C(O)=C(C(=O)c3cc4ccccc4o3)C2c2ccc(Br)cc2)no1 (centres undefined)	·	-20	47*	·	·
N#C/C(=C\c1ccc(N2CCOCC2)o1)C(=O)NCCc1ccccc1	11	+	53*	94*	14
O=C(NNS(=O)(=O)c1ccccc1[N+](=O)[O-])c1cc2ccccc2cc1O	·	-4	-2	·	·
COc1ccc(Br)cc1/C=N/Nc1cccc(C(=O)O)c1	-1	-19	-2	2	2
COc1ccc(-c2noc(N3CCCC(C(=O)Nc4cc(F)ccc4F)C3)n2)cc1 (centres undefined)	·	-3	5	·	·
Cc1cccc(NC(=O)CSc2nc(=O)n(CCN3CCOCC3)c3c2CCCC3)c1C	·	-5	-1	·	·
CCCn1c(NCc2cc(C)ccc2O)nc2ccccc21	2	-5	28*	0	2
COc1ccc(/C(O)=C/c2nc3ccccc3n(-c3ccccc3)c2=O)cc1	-24	·	47*	10	-78
O=C(CN1C(=O)/C(=C2\SC(=S)N(C3CCS(=O)(=O)C3)C2=O)c2ccccc21)Nc1ccc(F)cc1 (centres undefined)	48	-18	-3	0	13
CCOC(=O)c1cc2c(=O)n3cccc(C)c3nc2n(Cc2ccco2)c1=NC(=O)c1ccccc1	5	-11	106*	·	93*
Cc1cc(N)n2nc(C)c(-c3ccccc3)c2n1	2	-4	?	-11	95*
COc1cccc(-c2cc(C(F)(F)F)n3nc(N)nc3n2)c1	1	-1	3	4	3
O=C(CC1S/C(=N/N=C/c2c[nH]c3ccccc23)NC1=O)Nc1ccccc1 (centres undefined)	1	-3	-2	-3	-1
O=C(c1nc2ccccn2c1CN1CCCC(O)C1)N1CCN(C2CCCCC2)CC1 (centres undefined)	·	-6	103*	·	·
O=C(Nc1ccc2nc(-c3cccs3)c(-c3cccs3)nc2c1)NC1CC1	7	-1	121*	-73	-13
O=Cc1c(N2CCN(c3ccccc3)CC2)nc2ccccn2c1=O	10	-3	-3	-1	-1
CCCCC(=O)Nc1sc2c(c1-c1nc3ccccc3s1)CCN(C(C)=O)C2	66*	·	·	-2	2
CCCOc1ccc(C(=O)Nc2cc(S(=O)(=O)N3CCOCC3)ccc2N2CCOCC2)cc1	·	-7	·	·	·
CC1=C(C(=O)OCC2CCCO2)C(c2ccc(C)cc2)C2=C(CC(C)(C)CC2=O)N1 (centres undefined)	47	15	5	56*	20
CCCc1cc(NCCOCCO)n2c(nc3ccccc32)c1C#N	·	-11	·	·	·
CCOc1ccc2nc(NCCCNS(=O)(=O)c3ccc(C)cc3)c(C#N)cc2c1	-8	32*	129*	102*	6
CCc1c(C)c(C#N)c2nc3ccccc3n2c1N(C)C	3	·	·	18	9
CCOCCCNC(=O)c1c(N)n(-c2ccc(S(N)(=O)=O)cc2)c2nc3ccccc3nc12	6	·	?	58*	35
Cc1ccc2nc3c(cc(S(=O)(=O)c4ccccc4)c(=N)n3Cc3ccco3)c(=O)n2c1	37	+	?	92*	19

Screening results deposited in PubChem BioAssay by several laboratories.
